Reference: ChEMBL document CHEMBL1629456, “ApoA-I mimetic peptides promote pre-β HDL formation in vivo causing remodeling of HDL and triglyceride accumulation at higher dose” (Bioorg Med Chem, 2010)
Active and inactive are the calls of the source. The rule behind the calls is not given here. *1 amine or outer side, *2 acyl side, *3 side chain or, on linkers, in order; H or OH if unused. Where a SMILES comes first, the peptide text is derived from it. [ ]: non-standard residue; d: D form. dGly(6-heptenyl) = C=CCCCCC[C@@H](N)C(=O)O; Ala(5-hexenyl) = C=CCCCCC[C@H](N)C(=O)O; dNle(6-vinyl) = C=CCCCC[C@@H](N)C(=O)O; X1 = CCCCCCC[C@H](N[*:1])C(=O)[*:2]

Columns and labels:
[1] = tested on: Mus musculus; assay: Effect on triglyceride level in C57/BL6 mouse at 20 mg/kg, sc after 1 hr; type: functional, organism-based; set-up: dose 20 mg/kg; conditions: C57Bl/6
Procedure, shortened: (§1)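 Male C57Bl/6 mice (≥12 weeks, chow-fed) given peptide subcutaneously in 50 mM mannitol/PBS vehicle. Serum was collected by cardiac puncture at 1 or 3 h, clotted 1 h at room temperature and spun at 10,000g. Serum triglyceride was measured by enzymatic colorimetric assay, with 3–5 animals per dose and time point.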

[2] = tested on: Mus musculus; assay: Effect on triglyceride level in C57/BL6 mouse at 20 mg/kg, sc after 3 hrs; type: functional, organism-based; set-up: dose 20 mg/kg; conditions: C57Bl/6; procedure, shortened: as §1
[3] = tested on: Mus musculus; assay: Effect on triglyceride level in C57/BL6 mouse at 60 mg/kg, sc after 1 hr; type: functional, organism-based; set-up: dose 60 mg/kg; conditions: C57Bl/6; procedure, shortened: as §1
[4] = Plasma concentration in C57/BL6 mouse at 60 mg/kg, sc after 3 hrs; type: ADME, organism-based, C57Bl/6; set-up: dose 60 mg/kg, route subcutaneous
Procedure, shortened: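 Male C57Bl/6 mice were dosed subcutaneously with peptide in 50 mM mannitol/PBS. Serum was taken by cardiac puncture, and peptide was measured by LC–MS/MS after acetonitrile protein precipitation.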

[5] = biological target: Lipoprotein lipase (Bos taurus) (UniProt P11151); assay: Inhibition of Lipoprotein lipase in vitro
[6] = tested on: Plasma; assay: Induction of pre-beta HDL formation in human plasma after 2 hrs by ELISA; type: functional, cell-free
Procedure, shortened: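 Increasing peptide concentrations were incubated with normal human plasma at 37 °C for 2 h. Pre-β HDL was quantified by a commercial human pre-β HDL ELISA.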

[7] = tested on: Mus musculus; assay: Effect on triglyceride level in C57/BL6 mouse at 60 mg/kg, sc; type: functional, organism-based; set-up: dose 60 mg/kg; conditions: C57Bl/6, TDE = time-dependent effect; procedure, shortened: as §1
[8] = biological target: Phospholipid-transporting ATPase ABCA1 (Mus musculus, UniProt P41233); assay: Induction of ABCA1-mediated [3H]cholesterol efflux in mouse RAW 264.7 macrophages after 24 hrs
Chain of Phospholipid-transporting ATPase ABCA1 (P41233 whole entry): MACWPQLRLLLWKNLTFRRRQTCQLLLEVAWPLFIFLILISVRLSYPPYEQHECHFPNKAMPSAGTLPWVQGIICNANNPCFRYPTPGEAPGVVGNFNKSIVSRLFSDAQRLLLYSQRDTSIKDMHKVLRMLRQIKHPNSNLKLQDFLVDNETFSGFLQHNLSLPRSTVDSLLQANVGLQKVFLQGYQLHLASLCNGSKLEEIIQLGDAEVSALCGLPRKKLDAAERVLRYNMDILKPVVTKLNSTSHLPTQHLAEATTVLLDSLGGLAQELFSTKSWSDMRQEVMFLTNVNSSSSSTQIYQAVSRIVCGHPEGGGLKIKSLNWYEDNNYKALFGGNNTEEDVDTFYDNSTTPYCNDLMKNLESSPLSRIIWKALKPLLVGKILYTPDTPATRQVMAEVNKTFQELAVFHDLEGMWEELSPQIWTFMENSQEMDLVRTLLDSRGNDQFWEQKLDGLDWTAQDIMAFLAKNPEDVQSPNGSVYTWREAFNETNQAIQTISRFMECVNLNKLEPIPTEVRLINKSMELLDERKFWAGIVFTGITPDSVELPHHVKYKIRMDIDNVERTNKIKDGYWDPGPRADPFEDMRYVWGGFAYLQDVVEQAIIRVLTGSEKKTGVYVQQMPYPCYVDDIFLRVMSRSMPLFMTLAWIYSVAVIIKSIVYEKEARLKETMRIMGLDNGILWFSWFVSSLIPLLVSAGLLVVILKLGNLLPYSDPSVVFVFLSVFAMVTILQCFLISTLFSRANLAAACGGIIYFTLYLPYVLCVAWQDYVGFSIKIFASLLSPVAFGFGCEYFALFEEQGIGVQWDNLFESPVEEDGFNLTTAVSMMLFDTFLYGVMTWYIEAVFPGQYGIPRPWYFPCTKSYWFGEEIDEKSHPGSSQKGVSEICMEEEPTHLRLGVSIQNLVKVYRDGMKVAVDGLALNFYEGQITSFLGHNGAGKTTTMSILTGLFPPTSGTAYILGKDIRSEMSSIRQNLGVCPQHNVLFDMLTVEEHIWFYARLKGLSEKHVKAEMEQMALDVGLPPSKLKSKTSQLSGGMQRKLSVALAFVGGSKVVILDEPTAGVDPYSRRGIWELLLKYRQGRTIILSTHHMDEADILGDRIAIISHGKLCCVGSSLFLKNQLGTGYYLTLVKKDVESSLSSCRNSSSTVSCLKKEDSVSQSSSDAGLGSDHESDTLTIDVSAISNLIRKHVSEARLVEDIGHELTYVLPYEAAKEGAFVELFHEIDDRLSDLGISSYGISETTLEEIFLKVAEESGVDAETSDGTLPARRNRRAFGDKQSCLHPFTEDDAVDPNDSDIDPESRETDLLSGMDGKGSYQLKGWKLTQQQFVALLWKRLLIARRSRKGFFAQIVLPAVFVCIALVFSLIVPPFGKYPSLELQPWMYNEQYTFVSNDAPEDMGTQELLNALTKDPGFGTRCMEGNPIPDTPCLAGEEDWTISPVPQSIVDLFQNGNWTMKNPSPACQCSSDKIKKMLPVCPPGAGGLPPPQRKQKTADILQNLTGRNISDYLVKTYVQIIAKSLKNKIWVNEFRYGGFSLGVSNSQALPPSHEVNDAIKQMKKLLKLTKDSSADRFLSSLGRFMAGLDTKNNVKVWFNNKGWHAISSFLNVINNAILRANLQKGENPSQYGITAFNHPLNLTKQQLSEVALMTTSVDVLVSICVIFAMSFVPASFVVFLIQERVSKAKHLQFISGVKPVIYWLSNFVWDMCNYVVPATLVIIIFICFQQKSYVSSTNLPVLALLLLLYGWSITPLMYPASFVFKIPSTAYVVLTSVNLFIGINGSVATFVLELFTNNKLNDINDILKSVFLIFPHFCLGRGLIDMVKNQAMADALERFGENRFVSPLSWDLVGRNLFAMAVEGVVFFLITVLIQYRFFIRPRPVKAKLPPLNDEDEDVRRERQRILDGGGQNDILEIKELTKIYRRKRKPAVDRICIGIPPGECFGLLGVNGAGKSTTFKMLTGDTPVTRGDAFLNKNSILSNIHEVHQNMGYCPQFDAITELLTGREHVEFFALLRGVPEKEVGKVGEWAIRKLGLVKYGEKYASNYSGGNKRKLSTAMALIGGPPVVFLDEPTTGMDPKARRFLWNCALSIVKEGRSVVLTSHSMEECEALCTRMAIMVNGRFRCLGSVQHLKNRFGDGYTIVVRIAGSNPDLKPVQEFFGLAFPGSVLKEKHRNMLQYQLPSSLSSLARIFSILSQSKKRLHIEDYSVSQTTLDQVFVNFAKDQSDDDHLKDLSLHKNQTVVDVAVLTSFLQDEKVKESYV

concentration at 3 h [4] [µM] | IC50 [5] [µM] | EC50 [8] [µM] | Compound | Activity [1] | Activity [2] | Activity [3] | Activity [6] | Activity [7]
137 | 44 |  | CCCCCCC[C@H](NC(=O)[C@H](CCC(=O)O)NC(=O)[C@H](CC(N)=O)NC(=O)[C@H](CC(C)C)NC(=O)[C@H](CCCCN)NC(=O)[C@H](CCC(=O)O)NC(=O)[C@H](CCCNC(=N)N)NC(=O)[C@H](CCCCCCC)NC(=O)[C@H](CCC(=O)O)NC(=O)[C@H](CC(=O)O)NC(=O)[C@H](CC(C)C)NC(=O)[C@@H](NC(=O)[C@@H]1CCCN1C(C)=O)C(C)C)C(=O)N[C@@H](CC(C)C)C(=O)N[C@@H](CCC(=O)O)C(=O)N[C@@H](C)C(=O)N[C@@H](CC(C)C)C(=O)N[C@@H](CCCCN)C(=O)N[C@@H](CCC(N)=O)C(=O)N[C@@H](CCCCN)C(=O)N[C@@H](CC(C)C)C(=O)N[C@@H](CCCCN)C(N)=O (Ac-PVLDE[X1]REKLNE[X1]LEALKQKLK-NH2) | inactive | inactive | inactive |  | 
 | 100 |  | C=CCCCCC[C@H](NC(=O)[C@H](CCC(=O)O)NC(=O)[C@H](CC(N)=O)NC(=O)[C@H](CC(C)C)NC(=O)[C@H](CCCCN)NC(=O)[C@H](CCC(=O)O)NC(=O)[C@H](CCCNC(=N)N)NC(=O)[C@@H](CCCCC=C)NC(=O)[C@H](CCC(=O)O)NC(=O)[C@H](CC(=O)O)NC(=O)[C@H](CC(C)C)NC(=O)[C@@H](NC(=O)[C@@H]1CCCN1C(C)=O)C(C)C)C(=O)N[C@@H](CC(C)C)C(=O)N[C@@H](CCC(=O)O)C(=O)N[C@@H](C)C(=O)N[C@@H](CC(C)C)C(=O)N[C@@H](CCCCN)C(=O)N[C@@H](CCC(N)=O)C(=O)N[C@@H](CCCCN)C(=O)N[C@@H](CC(C)C)C(=O)N[C@@H](CCCCN)C(N)=O (Ac-PVLDE[dNle(6-vinyl)]REKLNE[Ala(5-hexenyl)]LEALKQKLK-NH2) | inactive | inactive | inactive | Dose-dependent effect | 
 | 477 |  | Ac-PVLDEFREKLNEELEALKQKLK-NH2 |  |  |  | inactive | tde
49 | 40 | 1 | C=CCCCCC[C@H](NC(=O)[C@H](CCC(N)=O)NC(=O)[C@H](CCCCN)NC(=O)[C@H](CC(C)C)NC(=O)[C@H](C)NC(=O)[C@H](CCC(=O)O)NC(=O)[C@H](CC(C)C)NC(=O)[C@H](CCCCCC=C)NC(=O)[C@H](CCC(=O)O)NC(=O)[C@H](CC(N)=O)NC(=O)[C@H](CC(C)C)NC(=O)[C@H](CCCCN)NC(=O)[C@H](CCC(=O)O)NC(=O)[C@H](CCCNC(=N)N)NC(=O)[C@@H](CCCCCC=C)NC(=O)[C@H](CCC(=O)O)NC(=O)[C@H](CC(=O)O)NC(=O)[C@H](CC(C)C)NC(=O)[C@@H](NC(=O)[C@@H]1CCCN1C(C)=O)C(C)C)C(=O)N[C@@H](CC(C)C)C(=O)N[C@@H](CCCCN)C(N)=O (Ac-PVLDE[dGly(6-heptenyl)]REKLNE[Ala(5-hexenyl)]LEALKQ[Ala(5-hexenyl)]LK-NH2) | inactive | inactive | inactive | Dose-dependent effect | 
